ChEMBL document CHEMBL2384977, “Synthesis and biological evaluation of novel styryl benzimidazole derivatives as probes for imaging of neurofibrillary tangles in Alzheimer's disease” (Bioorg Med Chem, 2013)

Key:
Intestine [1] = assay: Biodistribution in ddY mouse intestine at 13.2 to 20.6 kBq, iv measured at 60 mins by gamma counting analysis; type: ADME, organism-based; conditions: in vivo, 1 h
Method in brief: (§1)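 Male ddY mice, 5 weeks old, received the 125I-labelled tracer (13.2–20.6 kBq) intravenously in the tail vein, in 100 µL saline containing ethanol. Animals were sacrificed at 2, 10, 30 and 60 min. Tissue radioactivity is expressed as %ID/g, mean (SD) of 5 animals.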

Pancreas [2] = assay: Biodistribution in ddY mouse pancreas at 13.2 to 20.6 kBq, iv measured at 30 mins by gamma counting analysis; type: ADME, organism-based; conditions: in vivo, 0.5 h; method in brief: as §1
Intestine [3] = assay: Biodistribution in ddY mouse intestine at 13.2 to 20.6 kBq, iv measured at 10 mins by gamma counting analysis; type: ADME, organism-based; conditions: in vivo; method in brief: as §1
Heart [4] = assay: Biodistribution in ddY mouse heart at 13.2 to 20.6 kBq, iv measured at 60 mins by gamma counting analysis; type: ADME, organism-based; conditions: in vivo, 1 h; method in brief: as §1
Intestine [5] = assay: Biodistribution in ddY mouse intestine at 13.2 to 20.6 kBq, iv measured at 30 mins by gamma counting analysis; type: ADME, organism-based; conditions: in vivo, 0.5 h; method in brief: as §1
Blood [6] = assay: Biodistribution in ddY mouse blood at 13.2 to 20.6 kBq, iv measured at 10 mins by gamma counting analysis; type: ADME, organism-based; conditions: in vivo; method in brief: as §1
Liver [7] = assay: Biodistribution in ddY mouse liver at 13.2 to 20.6 kBq, iv measured at 10 mins by gamma counting analysis; type: ADME, organism-based; conditions: in vivo; method in brief: as §1
Blood [8] = assay: Biodistribution in ddY mouse blood at 13.2 to 20.6 kBq, iv measured at 2 mins by gamma counting analysis; type: ADME, organism-based; conditions: in vivo; method in brief: as §1
Spleen [9] = assay: Biodistribution in ddY mouse spleen at 13.2 to 20.6 kBq, iv measured at 2 mins by gamma counting analysis; type: ADME, organism-based; conditions: in vivo; method in brief: as §1
Intestine [10] = assay: Biodistribution in ddY mouse intestine at 13.2 to 20.6 kBq, iv measured at 2 mins by gamma counting analysis; type: ADME, organism-based; conditions: in vivo; method in brief: as §1
Liver [11] = assay: Biodistribution in ddY mouse liver at 13.2 to 20.6 kBq, iv measured at 30 mins by gamma counting analysis; type: ADME, organism-based; conditions: in vivo, 0.5 h; method in brief: as §1
Kidney [12] = assay: Biodistribution in ddY mouse kidney at 13.2 to 20.6 kBq, iv measured at 30 mins by gamma counting analysis; type: ADME, organism-based; conditions: in vivo, 0.5 h; method in brief: as §1
Liver [13] = assay: Biodistribution in ddY mouse liver at 13.2 to 20.6 kBq, iv measured at 60 mins by gamma counting analysis; type: ADME, organism-based; conditions: in vivo, 1 h; method in brief: as §1
Kidney [14] = assay: Biodistribution in ddY mouse kidney at 13.2 to 20.6 kBq, iv measured at 10 mins by gamma counting analysis; type: ADME, organism-based; conditions: in vivo; method in brief: as §1
Brain [15] = assay: Biodistribution in ddY mouse brain at 13.2 to 20.6 kBq, iv measured at 2 mins by gamma counting analysis; type: ADME, organism-based; conditions: in vivo; method in brief: as §1
Kidney [16] = assay: Biodistribution in ddY mouse kidney at 13.2 to 20.6 kBq, iv measured at 60 mins by gamma counting analysis; type: ADME, organism-based; conditions: in vivo, 1 h; method in brief: as §1
Lung [17] = assay: Biodistribution in ddY mouse lung at 13.2 to 20.6 kBq, iv measured at 30 mins by gamma counting analysis; type: ADME, organism-based; conditions: in vivo, 0.5 h; method in brief: as §1
Blood [18] = assay: Biodistribution in ddY mouse blood at 13.2 to 20.6 kBq, iv measured at 30 mins by gamma counting analysis; type: ADME, organism-based; conditions: in vivo, 0.5 h; method in brief: as §1
Heart [19] = assay: Biodistribution in ddY mouse heart at 13.2 to 20.6 kBq, iv measured at 30 mins by gamma counting analysis; type: ADME, organism-based; conditions: in vivo, 0.5 h; method in brief: as §1
Spleen [20] = assay: Biodistribution in ddY mouse spleen at 13.2 to 20.6 kBq, iv measured at 10 mins by gamma counting analysis; type: ADME, organism-based; conditions: in vivo; method in brief: as §1
Stomach [21] = assay: Biodistribution in ddY mouse stomach at 13.2 to 20.6 kBq, iv measured per organ at 10 mins by gamma counting analysis; type: ADME, organism-based; conditions: in vivo
Method in brief: (§2)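 Male ddY mice, 5 weeks old, were injected in the tail vein with the 125I tracer (13.2–20.6 kBq) in 100 µL saline containing ethanol. Sacrifice at 2, 10, 30 and 60 min. Stomach radioactivity is expressed as %ID per whole organ, mean (SD) of 5 animals.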

Blood [22] = assay: Biodistribution in ddY mouse blood at 13.2 to 20.6 kBq, iv measured at 60 mins by gamma counting analysis; type: ADME, organism-based; conditions: in vivo, 1 h; method in brief: as §1
Lung [23] = assay: Biodistribution in ddY mouse lung at 13.2 to 20.6 kBq, iv measured at 2 mins by gamma counting analysis; type: ADME, organism-based; conditions: in vivo; method in brief: as §1
Pancreas [24] = assay: Biodistribution in ddY mouse pancreas at 13.2 to 20.6 kBq, iv measured at 2 mins by gamma counting analysis; type: ADME, organism-based; conditions: in vivo; method in brief: as §1
Pancreas [25] = assay: Biodistribution in ddY mouse pancreas at 13.2 to 20.6 kBq, iv measured at 10 mins by gamma counting analysis; type: ADME, organism-based; conditions: in vivo; method in brief: as §1
Stomach [26] = assay: Biodistribution in ddY mouse stomach at 13.2 to 20.6 kBq, iv measured per organ at 60 mins by gamma counting analysis; type: ADME, organism-based; conditions: in vivo, 1 h; method in brief: as §2
Lung [27] = assay: Biodistribution in ddY mouse lung at 13.2 to 20.6 kBq, iv measured at 10 mins by gamma counting analysis; type: ADME, organism-based; conditions: in vivo; method in brief: as §1
Heart [28] = assay: Biodistribution in ddY mouse heart at 13.2 to 20.6 kBq, iv measured at 2 mins by gamma counting analysis; type: ADME, organism-based; conditions: in vivo; method in brief: as §1
Lung [29] = assay: Biodistribution in ddY mouse lung at 13.2 to 20.6 kBq, iv measured at 60 mins by gamma counting analysis; type: ADME, organism-based; conditions: in vivo, 1 h; method in brief: as §1
Stomach [30] = assay: Biodistribution in ddY mouse stomach at 13.2 to 20.6 kBq, iv measured per organ at 30 mins by gamma counting analysis; type: ADME, organism-based; conditions: in vivo, 0.5 h; method in brief: as §2
[31] = 1-Octanol-PBS buffer partition coefficient, log P of the compound at 0.37 MBq after 2 mins by gamma counting analysis; type: physicochemical
Kidney [32] = assay: Biodistribution in ddY mouse kidney at 13.2 to 20.6 kBq, iv measured at 2 mins by gamma counting analysis; type: ADME, organism-based; conditions: in vivo; method in brief: as §1
Pancreas [33] = assay: Biodistribution in ddY mouse pancreas at 13.2 to 20.6 kBq, iv measured at 60 mins by gamma counting analysis; type: ADME, organism-based; conditions: in vivo, 1 h; method in brief: as §1
Brain [34] = assay: Biodistribution in ddY mouse brain at 13.2 to 20.6 kBq, iv measured at 60 mins by gamma counting analysis; type: ADME, organism-based; conditions: in vivo, 1 h; method in brief: as §1
Heart [35] = assay: Biodistribution in ddY mouse heart at 13.2 to 20.6 kBq, iv measured at 10 mins by gamma counting analysis; type: ADME, organism-based; conditions: in vivo; method in brief: as §1
Liver [36] = assay: Biodistribution in ddY mouse liver at 13.2 to 20.6 kBq, iv measured at 2 mins by gamma counting analysis; type: ADME, organism-based; conditions: in vivo; method in brief: as §1
Brain [37] = assay: Biodistribution in ddY mouse brain at 13.2 to 20.6 kBq, iv measured at 30 mins by gamma counting analysis; type: ADME, organism-based; conditions: in vivo, 0.5 h; method in brief: as §1
Stomach [38] = assay: Biodistribution in ddY mouse stomach at 13.2 to 20.6 kBq, iv measured per organ at 2 mins by gamma counting analysis; type: ADME, organism-based; conditions: in vivo; method in brief: as §2
Spleen [39] = assay: Biodistribution in ddY mouse spleen at 13.2 to 20.6 kBq, iv measured at 30 mins by gamma counting analysis; type: ADME, organism-based; conditions: in vivo, 0.5 h; method in brief: as §1
Brain [40] = assay: Ratio of drug level in ddY mouse brain at 13.2 to 20.6 kBq, iv measured at 2 mins to drug level in ddY mouse brain at 13.2 to 20.6 kBq, iv measured at 60 mins; type: ADME, organism-based; conditions: in vivo
Method in brief: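 Tail-vein injection of the 125I tracer (13.2–20.6 kBq, saline with ethanol) into male 5-week-old ddY mice. The ratio is brain uptake (%ID/g) at 2 min divided by brain uptake at 60 min, from groups of 5 animals.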

Brain [41] = assay: Biodistribution in ddY mouse brain at 13.2 to 20.6 kBq, iv measured at 10 mins by gamma counting analysis; type: ADME, organism-based; conditions: in vivo; method in brief: as §1
Spleen [42] = assay: Biodistribution in ddY mouse spleen at 13.2 to 20.6 kBq, iv measured at 60 mins by gamma counting analysis; type: ADME, organism-based; conditions: in vivo, 1 h; method in brief: as §1

Drug uptake (Intestine [1]): 27.4 % ID/g | Drug uptake (Pancreas [2]): 0.69 % ID/g | Drug uptake (Intestine [3]): 13.7 % ID/g | Drug uptake (Heart [4]): 1.13 % ID/g | Drug uptake (Intestine [5]): 22.1 % ID/g | Drug uptake (Blood [6]): 2.72 % ID/g | Drug uptake (Liver [7]): 29.9 % ID/g | Drug uptake (Blood [8]): 5.94 % ID/g | Drug uptake (Spleen [9]): 5.5 % ID/g | Drug uptake (Intestine [10]): 4.09 % ID/g | Drug uptake (Liver [11]): 19.3 % ID/g | Drug uptake (Kidney [12]): 2.54 % ID/g | Drug uptake (Liver [13]): 15.6 % ID/g | Drug uptake (Kidney [14]): 5.04 % ID/g | Drug uptake (Brain [15]): 3.2 % ID/g | Drug uptake (Kidney [16]): 3.25 % ID/g | Drug uptake (Lung [17]): 1.62 % ID/g | Drug uptake (Blood [18]): 1.57 % ID/g | Drug uptake (Heart [19]): 1.48 % ID/g | Drug uptake (Spleen [20]): 4.87 % ID/g | Drug uptake (Stomach [21]): 4.13 %ID | Drug uptake (Blood [22]): 1.24 % ID/g | Drug uptake (Lung [23]): 9.09 % ID/g | Drug uptake (Pancreas [24]): 4.99 % ID/g | Drug uptake (Pancreas [25]): 1.93 % ID/g | Drug uptake (Stomach [26]): 4.37 %ID | Drug uptake (Lung [27]): 3.55 % ID/g | Drug uptake (Heart [28]): 8.31 % ID/g | Drug uptake (Lung [29]): 1.44 % ID/g | Drug uptake (Stomach [30]): 3.6 %ID | logP at 2 min [31]: 1.88 | Drug uptake (Kidney [32]): 10.6 % ID/g | Drug uptake (Pancreas [33]): 1.43 % ID/g | Drug uptake (Brain [34]): 0.12 % ID/g | Drug uptake (Heart [35]): 2.84 % ID/g | Drug uptake (Liver [36]): 29.4 % ID/g | Drug uptake (Brain [37]): 0.26 % ID/g | Drug uptake (Stomach [38]): 1.7 %ID | Drug uptake (Spleen [39]): 2.71 % ID/g | Ratio (Brain [40]): 26.7 | Drug uptake (Brain [41]): 1.4 % ID/g | Drug uptake (Spleen [42]): 2.46 % ID/g
SMILES: Nc1ccc(/C=C/c2nc3ccc([125I])cc3[nH]2)cc1
